Source: PubChem
Compounds with a hit are over-represented: about 4.1% of the library has one in this group of screens.
KCC2 mod: modulators of human KCC2 chloride dependent transport; Q9H2X9; KCC2 cells, thallium flux FluoZin-2 fluorescence; B-score of Tl+ flux slope (higher = more flux/activation; lower = inhibition) at 10 µM; hit rate 2.2% among 190,000;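 active = thallium flux slope and its plate-corrected score both differing from the plate sample mean at a set confidence after two filtering rounds, in either direction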;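 note: slope of fluorescence scaled to starting intensity during 10 to 20 s after thallium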
hERG rescue: compounds protecting human hERG from proarrhythmic drug block; CHO-hERG, FluxOR thallium flux, dofetilide IC70 present; activation (rescue from dofetilide block), less the hit threshold, % at 10 µM; hit rate 0.51% among 310,000; AID 1511;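 active = activation above the mean of controls blocked by dofetilide plus 5 SD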;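 note: thallium influx through hERG after potassium depolarization seen as dye fluorescence rise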
KCNK3 block: human KCNK3 channel inhibition, primary screen; O14649; CHO-KCNK3 thallium flux, FluxOR fluorescence; hits give low values; B-score at 10 µM; hit rate 0.84% among 340,000; AID 602410;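 active = B-score under library mean minus 4 SD, starting fluorescence ratio at most library mean plus 5 SD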;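 note: more negative B-score means stronger inhibition of thallium flux through KCNK3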
Target sequence (O14649 whole entry, looked up): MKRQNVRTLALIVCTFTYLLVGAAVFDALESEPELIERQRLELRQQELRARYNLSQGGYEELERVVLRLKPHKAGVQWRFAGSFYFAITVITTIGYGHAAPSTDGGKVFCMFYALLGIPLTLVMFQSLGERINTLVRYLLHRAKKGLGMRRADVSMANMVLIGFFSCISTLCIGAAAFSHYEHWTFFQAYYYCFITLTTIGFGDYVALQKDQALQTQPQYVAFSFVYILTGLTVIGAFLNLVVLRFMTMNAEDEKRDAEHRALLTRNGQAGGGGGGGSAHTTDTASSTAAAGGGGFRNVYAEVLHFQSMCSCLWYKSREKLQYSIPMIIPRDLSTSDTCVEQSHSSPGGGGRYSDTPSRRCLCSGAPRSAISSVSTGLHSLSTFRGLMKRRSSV
KCNQ1 act: potentiators or activators of human KCNQ1 potassium channel; P51787; CHO-K1 KCNQ1, thallium flux FluxOR fluorescence; hits give high values; B-score at 10 µM; hit rate 0.35% among 310,000; AID 2648;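 active = fluorescence ratio B-score, a plate-corrected score, at least three library SD, with initial intensity B-score within 5 SD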
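assay system = KCNQ1-transfected CHO-K1 cells | medium = assay buffer with matched DMSO | probe or stimulus = depolarizing K+/Tl+ stimulus, K2SO4 and Tl2SO4 each 12.5 mM in 5x stock | dosing = single dose | incubation = dye 90 min, compound 20 min, room temperature | detection = kinetic FluxOR fluorescence, 10 s baseline plus 110 s post-stimulus | evaluation = ratio B score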
KCNK9 block: blocks the human KCNK9 two-pore domain potassium channel; hit rate 1.2% among 310,000; HEK293 KCNK9, FluxOR thallium flux fluorescence; hits give low values; Q9NPC2; AID 488922; B-score at 10 µM;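 active = ratio B-score over 3 SD below the library mean, with starting fluorescence within 5 SD of its mean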;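 note: negative B-score means less thallium flux so channel inhibition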
Target sequence (Q9NPC2 whole entry, looked up, the tested form may be a part): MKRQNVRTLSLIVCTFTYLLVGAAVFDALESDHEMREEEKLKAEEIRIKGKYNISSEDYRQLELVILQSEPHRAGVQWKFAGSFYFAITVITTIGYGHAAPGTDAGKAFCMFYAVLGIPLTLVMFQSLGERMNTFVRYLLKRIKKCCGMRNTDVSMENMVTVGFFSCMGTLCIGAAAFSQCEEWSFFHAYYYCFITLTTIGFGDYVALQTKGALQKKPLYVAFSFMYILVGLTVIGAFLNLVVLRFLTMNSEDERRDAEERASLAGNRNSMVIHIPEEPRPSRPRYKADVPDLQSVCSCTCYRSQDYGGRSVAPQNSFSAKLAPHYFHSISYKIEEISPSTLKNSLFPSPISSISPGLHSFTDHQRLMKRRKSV
KCNQ1 block: human KCNQ1 channel inhibition. P51787. CHO-K1 KCNQ1, FluxOR thallium flux fluorescence; hits give high values. B-score at 10 µM. hit rate 1.3% among 310,000;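 active = compounds whose thallium flux B-score, printed positive for inhibition, exceeds three library SD while starting fluorescence stays within three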;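 note: channel opened by potassium depolarization with thallium stimulus after 20 min compound exposure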
KCC2 sec1: confirmation of human KCC2 transport modulators; normalised thallium flux (F/F0 slope) at 10 µM; hit rate 15% among 3,700; AID 1713; shares compounds with KCC2 mod; HEK293-KCC2, thallium flux, FluoZin2 fluorescence; hits give high values;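 active = thallium flux slope above the same plate's solvent-only control mean plus 3 SD; inconclusive = the two replicate wells disagree; inactive = no significant difference from solvent-only control wells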
KCC2 bumet counter: bumetanide-insensitive thallium flux in KCC2 cells with ouabain, counter-screen. shares compounds with KCC2 mod. HEK293-KCC2 + bumetanide/ouabain, thallium flux FluoZin2; hits give high values. normalized thallium flux at 10 µM. hit rate 49% among 3,700. AID 1714;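 active = thallium entry rate above the same plate's blocked-transporter control wells by more than 3 SD; inconclusive = the two repeat wells disagree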;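 note: raw slope of fluorescence over initial fluorescence between 10 and 20 s after thallium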
KCC2 sec2: confirmation of human KCC2 transport modulators; normalized thallium flux at 10 µM; HEK293-KCC2, thallium flux FluoZin2 fluorescence; actives lie on both sides; F/F0 rise rate, 10–20 s post-thallium; hit rate 23% among 3,700; shares compounds with KCC2 mod;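 active = thallium flux slope more than 3 SD above or below the plate's solvent-only control mean, mostly below; inconclusive = the two repeat wells disagreed; inactive = no significant shift from solvent-only controls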;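 note: raw slope with 0.1% DMSO as baseline and bumetanide as block control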
HEK293 Tl flux: acts in parental HEK cells, KCC2 counter-screen. thallium flux rate (normalised fluorescence) at 10 µM. hit rate 46% among 3,700. HEK293 parental cells, thallium flux FluoZin2, ouabain; baseline-ratio fluorescence slope, 10–20 s after thallium. AID 1716. shares compounds with KCC2 mod;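 active = thallium flux rate significantly above the same plate's solvent-only control wells, beyond their mean plus 3 SD; inconclusive = the two replicate wells gave conflicting results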
KCC2 retest ouab: modulates human KCC2 on retest with ouabain; shares compounds with KCC2 mod; HEK293-KCC2, thallium flux FluoZin2 fluorescence; bidirectional: low = inhibitor, high = activator; raw Tl+ flux slope (below DMSO = inhibition, above = activation) at 10 µM; hit rate 48% among 3,700; AID 1717;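 active = thallium flux slope beyond 3 SD from same-plate DMSO control mean in most replicates, usually higher, sometimes lower; inconclusive = repeat tests gave conflicting results; inactive = no significant difference from controls in most replicates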;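 note: slope of initial-normalized fluorescence between seconds 10 and 20 after thallium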
HEK293 Tl flux2: parental HEK flux effect, counter-screen 2 | shares compounds with KCC2 mod | HEK293 parental, thallium flux FluoZin-2 fluorescence slope | thallium flux slope at 10 µM | hit rate 33% among 3,700 | AID 1718;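 active = thallium flux slope above the same plate's solvent-control mean plus 3 SD in both duplicate wells; inconclusive = duplicate wells that disagreed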;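 note: run without ouabain in cells lacking the KCC2 cotransporter; slope of fluorescence scaled to its starting value between 10 and 20 s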
Active calls of the source: *; i = inactive; ? = inconclusive; . = no result given.

SMILES	KCC2 mod	hERG rescue	KCNK3 block	KCNQ1 act	KCNK9 block	KCNQ1 block	KCC2 sec1	KCC2 bumet counter	KCC2 sec2	HEK293 Tl flux	KCC2 retest ouab	HEK293 Tl flux2
CCOc1cccc2sc(NC(=O)c3ccc(Br)s3)nc12	32*	-4	i	i	i	i	?	0.056*	0.049*	0.034*	0.038*	0.032*
Cc1ccc(C(=O)N/C(=C\c2ccccc2)C(=O)OCc2ccccc2)cc1	-1.8	-9	i	i	i	i	.	.	.	.	.	.
Oc1ccccc1C(Nc1nccs1)c1ccc2cccnc2c1O (stereo not drawn)	5*	-8	i	i	i	i	0.0089	0.015*	0.029	0.0086*	?	0.0097
COc1ccccc1-c1nc(C#N)c(N2CCC(Cc3ccccc3)CC2)o1	.	-16	i	i	i	i	0.0092	0.006	?	0.0083	0.019*	0.011
O=C1NC[C@@H](Cc2cccc3ccccc23)N(CC2CCCCC2)C1=O	-3*	-13	i	i	i	i	0.0054	0.0047	0.024*	0.007	0.016	0.0093
CC(C)Cn1c2c(c(O)c(C(=O)Nn3c(Cc4ccccc4)nc4ccccc4c3=O)c1=O)CCCC2	-0.13	-4	i	i	i	i	.	.	.	.	.	.
Cc1cc(NC(=O)c2cccc(S(=O)(=O)N3CC(c4ccccc4)CC3=O)c2)no1 (stereo not drawn)	-5.4*	-5	i	i	i	i	?	0.0039	0.022*	0.006*	0.013*	?
COc1ccc(C2=NS(=O)(=O)N(C)C(C(=O)N(C)Cc3ccccc3)=C2)cc1OC	.	-11	i	i	i	i	.	.	.	.	.	.
Cc1cccc(NC(=S)N=Nc2c(O)n(C)c3ccc(S(=O)(=O)N4CCOCC4)cc23)c1	11*	1	i	i	i	i	?	0.055*	0.031	0.019*	0.026	?
COC(=O)c1cc(OC)c(OC)cc1NC(=S)N1CCN(C)CC1	.	-5	i	i	i	i	.	.	.	.	.	.
CCN(Cc1ccccc1)C(=O)c1cc(COc2c(F)cccc2F)on1	-4.7*	-15	i	i	i	i	0.0061	0.0045	0.031	0.0066	0.014*	?
CN(C(=O)CSc1nc2cc([N+](=O)[O-])ccc2n1-c1ccc(F)cc1)C1CCS(=O)(=O)C1 (stereo not drawn)	4.9*	-2	i	i	i	i	0.0097	0.023*	0.032	0.014*	?	0.011*
COc1ccc(C(=O)NC(=S)NNC(=O)[C@H]2C[C@@H]2c2ccccc2)cc1OC	5.8	-7	i	i	i	i	.	.	.	.	.	.
O=[N+]([O-])c1ccc(/C=N/NC(=S)Nc2ccccc2)o1	5.4*	-7	i	i	i	i	0.013*	0.026*	0.031	0.014*	0.028*	0.011*
COC(=O)C1=C(NC(=O)COc2ccc3ccccc3c2)CCS1	0.3	-9	i	i	i	i	.	.	.	.	.	.
Cc1cccc(/N=C/c2c(C)[nH]n(-c3ccccc3)c2=O)n1	18*	-10	i	i	i	i	0.0098	0.032*	0.03	0.012*	?	?
O=C(NCc1ccncc1)C(=O)N/N=C/c1ccc(OCc2ccccc2)cc1	-0.6	-9	i	i	i	i	.	.	.	.	.	.
Cc1ccc(-c2ccc(S(=O)(=O)NCC3CCCO3)cc2)cc1 (stereo not drawn)	-4.9*	-8	i	i	i	i	0.0054	0.0041	0.026*	0.0078	?	0.011
COc1ccc(-c2nn(C)c(=O)c3ccccc23)cc1NS(C)(=O)=O	.	-5	i	i	i	i	0.0078	0.0057	0.03	0.0065	0.019	0.0093
CN(C(=S)NC1CCCCC1)C1(c2ccccc2Cl)CCCCC1=O (stereo not drawn)	0.34	-11	i	i	i	i	.	.	.	.	.	.
CN(Cc1ccccc1)c1nc(N)nc(Cl)c1C=O	-5*	-10	i	i	i	i	0.0072	0.0065	0.032	0.0039	0.012*	0.012
Cc1[nH]c2ccccc2c1/C=C/c1nc2ccccc2c(=O)n1CCO	-4.2*	-8	i	i	i	i	0.0061	0.0024*	0.03	0.0072	?	0.0098
COc1ccc2c(c1)C=C(CN1CCC(CO)(CCc3ccccc3)CC1)CO2	-1.8	-11	i	i	i	i	.	.	.	.	.	.
O=C(CSCC(=O)Nc1ccccc1)N/N=C/c1c(O)ccc2ccccc12	-0.061	-16	i	i	i	i	.	.	.	.	.	.
Cc1nn(-c2ccc(F)cc2)c(Cl)c1/C=C(\CCC(=O)O)c1nc2ccccc2s1	-9.4*	-13	i	i	i	i	?	?	0.018*	0.0059*	0.0093*	?
SMILES	KCC2 mod	hERG rescue	KCNK3 block	KCNQ1 act	KCNK9 block	KCNQ1 block	KCC2 sec1	KCC2 bumet counter	KCC2 sec2	HEK293 Tl flux	KCC2 retest ouab	HEK293 Tl flux2
COc1cccc(/C=C/C(=C2/C(=O)N(c3ccccc3)N=C2C)c2ccc(Br)cc2)c1OC	0.81	-5	i	i	i	i	.	.	.	.	.	.
O=C(NCc1ccccc1)c1ccccc1CO	-0.52	-3	i	i	i	i	.	.	.	.	.	.
O=C(NC1CCCCCC1)c1c2c(nc3ccccc13)CCN(Cc1ccccc1)C2	-0.39	-11	i	i	i	i	.	.	.	.	.	.
CC/C(=N\NC(=S)Nc1cc(C)ccc1C)c1ccc(OC(F)F)cc1	7.7*	0	i	i	i	i	.	.	.	.	.	.
N#Cc1nc(COc2ccccc2Cl)oc1N1CCCC1	-2.7	-4	i	i	i	i	.	.	.	.	.	.
CC1=NN(C(=O)c2ccc(Br)cc2)C(O)(C(F)(F)OC(F)(F)F)C1 (stereo not drawn)	6.1*	-10	i	i	i	i	0.0094	0.0099*	0.031	0.0088*	0.029*	?
Cc1ccc(S(=O)(=O)N(C)c2ccc(OCC(=O)OCc3cccc(Br)c3)cc2)cc1	.	.	i	.	.	.	.	.	.	.	.	.
COC(=O)C1CCN(CC(=O)NC(=O)NC2CCCCC2)CC1	0.72	0	i	i	i	i	.	.	.	.	.	.
CCOC(=O)c1cccc(NC(=O)CCCn2c(=O)c3cccn3c3cccnc32)c1	.	-8	i	i	i	i	.	.	.	.	.	.
